Reference: ChEMBL document CHEMBL2010740, “Synthesis and evaluation of 2-amido-3-carboxamide thiophene CB₂ receptor agonists for pain management” (Bioorg Med Chem Lett, 2012)

How the values were obtained:
Cannabinoid receptor 2 [1] = target: T1, Cannabinoid receptor 2 (Homo sapiens, UniProt P34972); assay: Displacement of [3H]CP-55940 from human recombinant CB2 receptor expressed in HEK293 cells after 90 mins; assay type: cell-based
In short: (§1)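 Competitive binding: [³H]CP-55,940 displaced from membranes of HEK 293 cells stably transfected with human or rat CB₂, or CHO cells stably transfected with human or rat CB₁. Reported as pKi. Determinations >2 (duplicate of duplicate).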

Cannabinoid receptor 2 [2] = target: T2, Cannabinoid receptor 2 (Rattus norvegicus, UniProt Q9QZN9); assay: Displacement of [3H]CP-55940 from rat recombinant CB2 receptor expressed in HEK293 cells after 90 mins; assay type: cell-based; in short: as §1
T2 sequence (Q9QZN9 whole entry): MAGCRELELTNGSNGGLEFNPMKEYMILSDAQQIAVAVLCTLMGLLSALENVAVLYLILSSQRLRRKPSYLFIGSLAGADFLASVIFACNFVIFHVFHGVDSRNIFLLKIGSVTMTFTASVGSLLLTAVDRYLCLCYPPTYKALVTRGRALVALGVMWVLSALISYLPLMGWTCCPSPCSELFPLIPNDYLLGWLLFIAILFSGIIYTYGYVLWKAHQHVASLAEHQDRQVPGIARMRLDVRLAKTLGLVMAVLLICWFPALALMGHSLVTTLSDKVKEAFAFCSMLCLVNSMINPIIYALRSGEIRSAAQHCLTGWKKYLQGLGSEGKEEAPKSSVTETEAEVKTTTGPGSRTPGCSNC

Cannabinoid receptor 1 [3] = target: T3, Cannabinoid receptor 1 (Homo sapiens, UniProt P21554); assay: Displacement of [3H]CP-55940 from human recombinant CB1 receptor expressed in CHO cells after 90 mins; assay type: cell-based; in short: as §1
Cannabinoid receptor 1 [4] = target: T4, Cannabinoid receptor 1 (Rattus norvegicus, UniProt P20272); assay: Agonist activity at rat recombinant CB1 receptor expressed in HEK293 cells assessed as inhibition of forskolin-induced cAMP production after 20 mins by ELISA; assay type: functional, cell-based
In short: (§2)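 cAMP assay in HEK 293 cells stably expressing the relevant CB receptor, with a fixed concentration of forskolin. cAMP was quantified by ELISA. Activation is given as percent of the CP-55,940 control response.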

Cannabinoid receptor 2 [5] = target: T1, Cannabinoid receptor 2; assay: Agonist activity at human recombinant CB2 receptor expressed in HEK293 cells co-expressing chimeric Gaq/o protein by FLIPR assay; assay type: functional, cell-based
In short: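 FLIPR functional assay in HEK 293 cells stably co-expressing chimeric Gαq/o protein and the CB receptor. Net peak evoked response was compared with the peak response to CP-55,940.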

Cannabinoid receptor 1 [6] = target: T3, Cannabinoid receptor 1; assay: Agonist activity at human recombinant CB1 receptor expressed in HEK293 cells assessed as inhibition of forskolin-induced cAMP production after 20 mins by ELISA; assay type: functional, cell-based; in short: as §2
Cannabinoid receptor 1 [7] = target: T4, Cannabinoid receptor 1; assay: Displacement of [3H]CP-55940 from rat recombinant CB1 receptor expressed in CHO cells after 90 mins; assay type: cell-based; in short: as §1
[8] = target: T5, Cannabinoid receptor 2 (Rattus norvegicus) (UniProt Q9QZN9); assay: Agonist activity at rat recombinant CB2 receptor expressed in HEK293 cells assessed as inhibition of forskolin-induced cAMP production after 20 mins by ELISA relative to CP55940; assay type: functional, cell-based; in short: as §2
T5 sequence (whole entry): T2 sequence (Q9QZN9 whole entry)

Cannabinoid receptor 2 [9] = target: T2, Cannabinoid receptor 2; assay: Agonist activity at rat recombinant CB2 receptor expressed in HEK293 cells assessed as inhibition of forskolin-induced cAMP production after 20 mins by ELISA; assay type: functional, cell-based; in short: as §2
Cannabinoid receptor 2 [10] = target: T1, Cannabinoid receptor 2; assay: Agonist activity at human recombinant CB2 receptor expressed in HEK293 cells assessed as inhibition of forskolin-induced cAMP production after 20 mins by ELISA; assay type: functional, cell-based; in short: as §2
[11] = Plasma protein binding in human; assay type: ADME, cell-free; conditions: read-out: PPB (converted)
[12] = Plasma protein binding in rat; assay type: ADME, cell-free; conditions: read-out: PPB (converted)

T1 sequence (P34972 whole entry): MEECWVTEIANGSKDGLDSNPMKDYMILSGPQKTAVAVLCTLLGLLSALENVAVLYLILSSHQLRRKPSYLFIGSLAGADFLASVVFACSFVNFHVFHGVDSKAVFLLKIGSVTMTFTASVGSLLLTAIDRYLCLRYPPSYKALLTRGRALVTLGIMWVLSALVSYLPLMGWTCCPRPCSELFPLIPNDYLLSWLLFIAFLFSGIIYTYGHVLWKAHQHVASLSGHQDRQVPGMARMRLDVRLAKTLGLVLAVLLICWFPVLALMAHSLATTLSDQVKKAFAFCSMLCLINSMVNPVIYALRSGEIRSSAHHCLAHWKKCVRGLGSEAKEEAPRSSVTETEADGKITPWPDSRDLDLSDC
T3 sequence (P21554 whole entry): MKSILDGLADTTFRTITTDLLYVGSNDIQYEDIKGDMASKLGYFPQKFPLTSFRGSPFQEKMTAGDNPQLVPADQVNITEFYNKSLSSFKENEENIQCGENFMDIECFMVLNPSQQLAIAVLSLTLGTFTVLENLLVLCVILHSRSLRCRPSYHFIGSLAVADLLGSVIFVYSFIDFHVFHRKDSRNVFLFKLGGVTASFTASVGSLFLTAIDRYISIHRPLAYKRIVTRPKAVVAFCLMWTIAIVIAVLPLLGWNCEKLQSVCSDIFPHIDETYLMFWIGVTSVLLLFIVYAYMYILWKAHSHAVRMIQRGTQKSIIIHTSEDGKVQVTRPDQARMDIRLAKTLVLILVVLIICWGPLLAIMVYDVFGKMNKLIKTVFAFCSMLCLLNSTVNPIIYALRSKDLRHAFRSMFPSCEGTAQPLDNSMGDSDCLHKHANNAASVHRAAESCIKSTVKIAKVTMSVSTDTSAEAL
T4 sequence (P20272 whole entry): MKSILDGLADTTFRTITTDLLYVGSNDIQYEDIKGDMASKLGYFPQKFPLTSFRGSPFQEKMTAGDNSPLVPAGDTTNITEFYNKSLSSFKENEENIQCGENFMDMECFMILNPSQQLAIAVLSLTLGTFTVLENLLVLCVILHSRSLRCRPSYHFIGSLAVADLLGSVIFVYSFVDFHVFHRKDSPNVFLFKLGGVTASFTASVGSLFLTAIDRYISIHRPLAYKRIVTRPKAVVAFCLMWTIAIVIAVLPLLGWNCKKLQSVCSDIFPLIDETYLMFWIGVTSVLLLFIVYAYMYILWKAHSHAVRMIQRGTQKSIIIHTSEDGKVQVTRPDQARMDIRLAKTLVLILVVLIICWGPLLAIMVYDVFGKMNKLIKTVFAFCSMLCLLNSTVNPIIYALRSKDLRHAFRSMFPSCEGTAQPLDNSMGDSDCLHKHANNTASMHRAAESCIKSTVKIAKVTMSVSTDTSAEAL

| Compound | Ki (Cannabinoid receptor 2 [1]) [nM] | Ki (Cannabinoid receptor 2 [2]) [nM] | Ki (Cannabinoid receptor 1 [3]) [nM] | IC50 (Cannabinoid receptor 1 [4]) [nM] | IC50 (Cannabinoid receptor 2 [5]) [nM] | IC50 (Cannabinoid receptor 1 [6]) [nM] | Ki (Cannabinoid receptor 1 [7]) [nM] | Imax [8] [%] | IC50 (Cannabinoid receptor 2 [9]) [nM] | IC50 (Cannabinoid receptor 2 [10]) [nM] | fraction unbound [11] | fraction unbound [12] |
| --- | --- | --- | --- | --- | --- | --- | --- | --- | --- | --- | --- | --- |
| CCNC(=O)c1c(NC(=O)C23CC4CC(CC2C4)C3)sc2c1CCOC2 | 214 | 295 | > 10000 |  |  |  |  |  |  |  |  |  |
| O=C(c1c(NC(=O)C23CC4CC(CC2C4)C3)sc2c1CCOC2)N1CC(F)(F)C1 | 5.62 | 46.8 | 3390 | 229 | 5.62 | 550 | 66.1 | 53 | 9.55 | 0.2 |  |  |
| CCCNC(=O)c1c(NC(=O)C2CC3CCC2C3)sc2c1CCOC2 (stereo not drawn) | 105 | 269 | > 10000 |  |  |  |  |  |  |  |  |  |
| CCCNC(=O)c1c(NC(=O)C23CC4CC(CC(C4)C2)C3)sc2c1CCOC2 | 33.9 | 20 | > 10000 |  | 42.7 |  | 525 |  | > 10000 | 11.2 | < 0.01 | < 0.01 |
| CCCNC(=O)c1c(NC(=O)C23CC4CC(CC2C4)C3)sc2c1CCCC2 | 1.95 | 3.55 | 1910 |  | 83.2 |  | 46.8 |  |  | 9.77 |  |  |
| CCCNC(=O)c1c(NC(=O)C23CC4CC(CC2C4)C3)sc2c1CCNC2 | > 1000 |  |  |  |  |  |  |  |  |  | < 0.01 | < 0.01 |
| CCCNC(=O)c1c(NC(=O)C23CC4CC(CC2C4)C3)sc2c1CCN(C)C2 | 91.2 | 5.89 | > 10000 |  | > 10000 |  |  |  |  |  |  |  |
